AF4-AF9 inh – inhibitors of human MLL-AF4/AF9 interaction; 350,000 tested, 0.47% active; AlphaScreen, biotin-AF4 peptide binding to FLAG-AF9; P42568; inhibition, % at 10 µM;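 active means every replicate reaching a set inhibition limit, whatever the replicate mean, cut at about 25% in these data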;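 further: 0% = plate neutral control median and 100% = total signal loss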
Target sequence (P42568 whole entry, looked up): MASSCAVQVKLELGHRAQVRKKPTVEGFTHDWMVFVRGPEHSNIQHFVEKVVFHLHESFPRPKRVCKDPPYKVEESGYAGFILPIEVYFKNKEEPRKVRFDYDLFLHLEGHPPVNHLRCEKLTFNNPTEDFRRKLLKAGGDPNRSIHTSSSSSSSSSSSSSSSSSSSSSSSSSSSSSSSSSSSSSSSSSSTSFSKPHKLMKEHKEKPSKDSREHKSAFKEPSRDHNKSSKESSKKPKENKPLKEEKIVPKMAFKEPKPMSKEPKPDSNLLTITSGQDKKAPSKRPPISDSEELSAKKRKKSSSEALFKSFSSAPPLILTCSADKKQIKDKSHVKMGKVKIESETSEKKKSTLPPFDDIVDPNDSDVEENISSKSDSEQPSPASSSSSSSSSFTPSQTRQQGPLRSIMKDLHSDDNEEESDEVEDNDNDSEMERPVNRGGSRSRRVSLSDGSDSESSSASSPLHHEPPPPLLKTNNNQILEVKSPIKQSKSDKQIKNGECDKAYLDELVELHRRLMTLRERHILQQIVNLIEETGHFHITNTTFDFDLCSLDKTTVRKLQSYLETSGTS
PfHsp90 set2 – growth inhibition of yeast expressing Plasmodium Hsp90; S. cerevisiae expressing PfHsp90, BacTiter-Glo ATP, 48 h; yeast lacking PDR1 and PDR3 efflux regulators; AID 504621; 310,000 tested, 0.32% active; inhibition, % at 9.4 µM;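 active means every replicate shows inhibition above about 80%, whatever the replicate mean, limit read from the data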;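 further: 0% = DMSO neutral controls and 100% = 20 µM radicicol positive controls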
DENV2 CPE – inhibitors of DENV2 cytopathic effect | CPE inhibition, % at 9.99 µM | 350,000 tested, 1.7% active | DENV2-infected cells, cytopathic effect rescue, plate reader; in the data active means CPE inhibition above about 20%, passing the limit was not always enough; tested in BHK-21 cells;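 further: 0% = median of neutral control wells and 100% = median of positive control wells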
rRNA inh HTS – selective bacterial rRNA inhibition in E. coli | E. coli WT GFP vs humanized-ribosome RFP mutants, fluorescence, 24 h; stronger effect = lower value; DMSO median 0, no signal -100 | GFP signal change (wild-type ribosome), % (concentration not given with the values) | 350,000 tested, 1.6% active | AID 720706;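 active means significant combined selectivity score with lowered wild-type GFP, culture density cut under 30%, mutant RFP and density less affected; inactive means any of these conditions unmet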
S100A4 MyoIIA – inhibitors of human S100A4 binding to myosin IIA peptide; inhibition, % at 10.7 µM; S100A4/TAMRA-MyoIIA peptide fluorescence polarization; 360,000 tested, 0.14% active;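 active means mean inhibition of at least 70% across replicates, with every replicate also reaching that level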
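Test system – S100A4 monomer (human) · Compound – single-point compound testing · Schedule – 5 min incubation before reading · Probe or stimulus – TAMRA-labelled myosin IIA heavy-chain peptide probe, 5 nM · Benchmarks – neutral control DMSO, positive control TFP · Medium – Calcium-containing HEPES buffer, pH 7.2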
Cneo AK release – causes C. neoformans cell lysis | adenylate kinase release luminescence, 4 h; normalised: neutral wells 0, clomiphene wells 100 | AID 651654 | 360,000 tested, 0.2% active | lysis activity, % at 15 µM;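 active means mean lysis activity across replicates of at least 80%, whatever share of replicates individually reach that level; inactive means mean lysis activity below 80%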
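Test system: log-phase Cryptococcus neoformans yeast cells. Input: 5 × 10^6 yeast cells/mL. Medium: fresh YPD growth medium. Doses: single dose. Incubation: static 4 h at 37 °C with compound, 1 h detection. Measured by: luminescent adenylate kinase detection reagent. Read-out: signal increase indicating cell lysis. Benchmarks: Clomiphene.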
* hit, by the source's call; ! = not active in a repeat. In the library only some 3.2% were active in any assay of this set; here they are far more common.

O=C(C[C@@H]1CC[C@@H]2[C@H](COC[C@@H](O)CN2Cc2ccccc2)O1)NCc1ccccc1Cl was read as AF4-AF9 inh -1, DENV2 CPE 33*, rRNA inh HTS -3, S100A4 MyoIIA 0 and Cneo AK release 2.
CC(C)Nc1nc(NC(C)C)nc(C(=O)OCCO)n1 was read as AF4-AF9 inh -1, PfHsp90 set2 9, DENV2 CPE -3, rRNA inh HTS 2, S100A4 MyoIIA 2 and Cneo AK release 2.
For CCCCOc1ccc(C(=O)NCCN2CCC(n3c(=O)[nH]c4ccccc43)CC2)cc1 the results were AF4-AF9 inh 0, DENV2 CPE 4, rRNA inh HTS -45* and S100A4 MyoIIA 14.
For C[C@@H]1CN([C@@H](C)CO)C(=O)c2cccc(NC(=O)Nc3ccc(C(F)(F)F)cc3)c2O[C@@H]1CN(C)Cc1ccncc1 the results were AF4-AF9 inh 10, DENV2 CPE 3, rRNA inh HTS -3, S100A4 MyoIIA 1 and Cneo AK release 2.
`O=C(O)C[C@@H]1C[C@@H]2c3cc(NC(=O)CC4CC4)ccc3O[C@@H]2[C@H](CO)O1` gave AF4-AF9 inh -2, DENV2 CPE 30*, rRNA inh HTS 1, S100A4 MyoIIA 25 and Cneo AK release -11.
For C[C@@H]1CCCCO[C@H](CN(C)Cc2ccc(C(F)(F)F)cc2)[C@@H](C)CN([C@@H](C)CO)C(=O)c2cc(NC(=O)c3ccccc3)ccc2O1 the results were AF4-AF9 inh -3, DENV2 CPE 9, rRNA inh HTS -4, S100A4 MyoIIA 2 and Cneo AK release -1.
For Cc1ccc(S(=O)(=O)N(C)C[C@H]2Oc3ncc(C#CC4(O)CCCC4)cc3C(=O)N([C@H](C)CO)C[C@H]2C)cc1 the results were AF4-AF9 inh 1, DENV2 CPE 21*, rRNA inh HTS -2, S100A4 MyoIIA -4 and Cneo AK release 0.
`Cc1ccc(NC(=O)CN(C)C(=O)Cc2coc3cc(C)c(C)cc23)cc1` gave AF4-AF9 inh 1, PfHsp90 set2 8, DENV2 CPE -1, rRNA inh HTS -23*, S100A4 MyoIIA -3 and Cneo AK release -2.
For C[C@H]1CN([C@@H](C)CO)C(=O)Cc2cc(NC(=O)CCC(F)(F)F)ccc2O[C@@H]1CN(C)Cc1ccc(C(=O)Nc2ccccc2N)cc1 the results were AF4-AF9 inh -3, DENV2 CPE 7, rRNA inh HTS -3 and S100A4 MyoIIA -6.
For CC(C)NC(=O)N[C@H]1CC[C@H](CC(=O)NCCN2CCCC2)O[C@@H]1CO the results were AF4-AF9 inh -1, rRNA inh HTS -1, S100A4 MyoIIA 10 and Cneo AK release -2.
Screening Cc1ccnc(NC(=O)c2cccc(NC(=O)Cc3ccccc3)c2)c1 returned AF4-AF9 inh 0, PfHsp90 set2 18, DENV2 CPE -2, rRNA inh HTS -32* and S100A4 MyoIIA -6.
O=C(CCNS(=O)(=O)c1ccccc1C(F)(F)F)N1CCN(C(c2ccccc2)c2ccccc2)CC1 was read as AF4-AF9 inh -2, PfHsp90 set2 5, DENV2 CPE 92*, rRNA inh HTS 6, S100A4 MyoIIA -7 and Cneo AK release 1.
`O=C(C[C@@H]1CC[C@H]2[C@@H](COC[C@H](O)CN2Cc2ccc(F)cc2)O1)NCCc1ccccc1` gave AF4-AF9 inh -2, DENV2 CPE -9, rRNA inh HTS -2, S100A4 MyoIIA -7 and Cneo AK release -3.
`O=C(CSc1nc(=O)n2ccccc2n1)N1CCCc2ccccc21` gave AF4-AF9 inh -4, PfHsp90 set2 2, DENV2 CPE 68*, rRNA inh HTS 1, S100A4 MyoIIA -8 and Cneo AK release -1.
For CCCNC(=O)N1CC2(CN(Cc3ccc(OC)cc3)C2)c2c(n(C)c3cc(OC)ccc23)[C@@H]1CO the results were AF4-AF9 inh 34*, DENV2 CPE -14 and rRNA inh HTS 4.
O=C(C[C@H]1C=C[C@H](NC(=O)Cc2ccccn2)[C@H](CO)O1)NCCc1ccccc1 was read as AF4-AF9 inh -5, DENV2 CPE 20, rRNA inh HTS 0 and S100A4 MyoIIA -7.
O=C(O)c1ccc(C=NNC(=O)c2ccccc2NS(=O)(=O)c2cccs2)cc1 was read as AF4-AF9 inh -1, PfHsp90 set2 10, DENV2 CPE -4, rRNA inh HTS 14, S100A4 MyoIIA 1 and Cneo AK release 0.
